In ChEMBL document CHEMBL4513216, “Probing the Open Global Health Chemical Diversity Library for Multistage-Active Starting Points for Next-Generation Antimalarials” (ACS Infect Dis, 2020):

Experiment: Toxicity liver stage against HepG2, at 10uM
Format: cell-based
Set-up: test concentration 10 uM, cell line HepG2-A16-CD81EGFP
Conditions: human, HepG2-A16-CD81EGFP cells; read-out: INHIBITION
Summary of the method: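 Uninfected HepG2-A16-CD81EGFP cells, 3 × 10^3 per well, 1536-well, plated on prespotted compound at 10 μM final, parasite-free screening media added to match infected plates; puromycin 10 μM positive, DMSO 0.5% negative; run in parallel with 48 h PbLuc assay at 37 °C, 5% CO2; viability by CellTiter-Glo luminescence, normalized to controls.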

| SMILES | cytotoxicity at 10 µM |
| --- | --- |
| O=c1c2ccccc2nc2n1C(CSc1ccc(Cl)cc1)CN2 (stereo not given) | 9.38% |
| NCCC(Cc1ccccc1)c1ccco1 (stereo not given) | 0.45% |
| COc1ccc(-c2noc(C(N)CCSC)n2)cc1 (stereo not given) | -7.27% |
| O=S(=O)(c1c(F)cccc1F)N1CCC(Cn2cccn2)CC1 | -11.9% |
| Cc1nnc(C[C@@H]2COC[C@H]3CN(C(=O)C4=CCCC4)C[C@@H]23)o1 | -5.86% |
| CC(C)CNC(=O)c1cc2c(s1)CCN2Cc1cccnc1 | -6.16% |
| Cn1cc(CN2CCO[C@H]3C(Cn4cccn4)CC[C@@H]32)cn1 (stereo not given in full) | -3.12% |
| CC(=O)N1CCC2(CC1)CNc1ccc(F)cc12 | 1.63% |
| O=C(c1cc(-c2ccn(CC3CC3)n2)n2ccccc12)N1CCOCC1 | 9.76% |
| CCN(CC)[C@@H]1CN(Cc2cnn(C)c2)[C@@H]2COC[C@H]12 | 8.61% |
| O=C(C1CC=CC1)N1CC[C@H]2[C@@H]1CCC(=O)N2c1ccccc1 | 8.88% |
| O=C(CC1CCCC1)NCCn1ccc(-c2ccncc2)n1 | 5.97% |
| CCC(=O)N1CCC(c2nc(N3CCOCC3)ncc2S(C)(=O)=O)CC1 | 3.65% |
| Cc1cccc(Nc2ccc(C3CCN(Cc4ncc[nH]4)CC3)nc2)n1 | -2.83% |
| Nc1cccc(C2CN(C(=O)CN3CCOCC3)CCO2)n1 (stereo not given) | -8.83% |
| CCc1nnc(Nc2cccc(C3CCN(c4cnccn4)CC3)n2)s1 | -26.5% |
| CCCC(=O)N1CCC(c2cc3n(n2)[C@@H](C(F)(F)F)C[C@@H](C)N3)CC1 | -10.3% |
| O=c1[nH]c2ccccc2cc1CNCCCN1CCOCC1 | -17.5% |
| O=C1NCC2(CCCN(Cc3ccncc3)C2)Oc2ccccc21 (stereo not given) | -13.8% |
| O=C(O)C1(Cc2cc(-c3cccc(F)c3)no2)CCOCC1 | -4.97% |
| O=C(c1ccnnc1)N1C[C@@H]2CC[C@H](Oc3cccc(F)c3)[C@@H]2C1 | 2.37% |
| Cc1noc(C)c1CN(C)C(=O)C1CCCCN1S(C)(=O)=O (stereo not given) | 5.04% |

| SMILES | cytotoxicity at 10 µM |
| --- | --- |
| COC(=O)CNC(=O)CCc1cc(Cl)cs1 | -5.31% |
| N#Cc1ccc(SCCC(=O)O)cc1 | -2.85% |
| CCOC(=O)NC1CCCN(c2cncc(Br)c2)C1 (stereo not given) | -46.4% |
| Cc1cc(Cn2cc(C#N)c(=O)c3ccccc32)no1 | 5.76% |
| Cc1c(COC(C)C)cccc1NC(=O)N1CCC(N2CCCC2)C1 (stereo not given) | -5.56% |
| Cc1ccccc1CC(C)(C)NC(=O)c1cccc(OCC(N)=O)c1 | 2.93% |
| O=C(Cc1cccs1)NS(=O)(=O)c1cccc2cnccc12 | -14.6% |
| CC(=O)NCCCSC1CCN(c2ccccc2Cl)C1=O (stereo not given) | -9.04% |
| O=C(c1sccc1C1CC1)N1CCN(c2nccs2)CC1 | 1.41% |
| CC(=O)c1c(F)cccc1NC1CCN(C(=O)C2CCCCC2)CC1 | 20.7% |
| CCS(=O)(=O)CC(=O)NC1CCc2nccn2C1 (stereo not given) | 17.1% |
| COCCS(=O)(=O)N1CCN(c2cccc(O)c2)CC1 | 5.33% |
| CC(C)Cc1nnc(NC(=O)NC(CCO)c2cccs2)s1 (stereo not given) | 0.191% |
| Cc1c(C(=O)NCCC(C)C)nnn1-c1cccc2c1CCN(C)C2 | 1.31% |
| CCC(C)(C)NC(=O)c1nnn(-c2cccc3c2CCN(C)C3)c1C | -0.663% |
| O=C(CCN1CCC(C(=O)c2cc(F)ccc2F)CC1)NC1CCCC1 | 4.76% |
| CC(C)S(=O)(=O)NC(=O)c1cc(-c2cccc(Cl)c2)no1 | 10% |
| Cc1nn(C)c(N2CCOCC2)c1CNC(C)c1ccccn1 (stereo not given) | -10.7% |
| Cc1cc(F)ccc1-n1cc(O)c(C(=O)NCC[S+](C)[O-])n1 (stereo not given) | 9.38% |
| Cn1c(=O)oc2cc(Nc3nccnc3C#N)ccc21 | 2.14% |
| Cn1nc(Br)c2c(NCCS(N)(=O)=O)ncnc21 | 15.8% |
| Cc1nnc2n1CCN(C(=O)CN1C(=O)C(C)Oc3ccccc31)C2 (stereo not given) | -0.905% |

| SMILES | cytotoxicity at 10 µM |
| --- | --- |
| COc1cc2c(c(OC)c1OC)CCN(CCn1nc(C)cc1C)CC2 | 12.9% |
| Cc1ccc(S(=O)(=O)NC(=O)CCOCc2ccccc2)s1 | -11.2% |
| Cc1cnn(CC(=O)NC2CCCc3cc(OC(F)F)ccc32)c1 (stereo not given) | -0.653% |
| CNS(=O)(=O)c1ccc(CNC(=O)N(C)CC(O)COC)cc1 (stereo not given) | -1.22% |
| CC(C)c1noc(CCNC(=O)N2CCC(O)(C(F)(F)F)C2)n1 (stereo not given) | 9.74% |
| CCN(C)C(C(=O)Nc1ccc2c(c1)CCC(=O)N2)c1ccccc1 (stereo not given) | -1.45% |
| COCC(C)N(C)C(=O)NC1CCN(S(C)(=O)=O)CC1 (stereo not given) | 5.36% |
| Cc1cccc(N(CC(=O)N2CCCCC2)Cc2ccno2)c1 | 3.1% |
| CCN1Cc2ccccc2CC2(CCN(CC3CCC3)CC2)C1=O | 4.15% |
| Cc1cc(C(=O)NC2CCc3c(ccc(=O)n3CC3CC3)C2)no1 (stereo not given) | 2.62% |
| CN1CC2(CCN(C(=O)Cn3ncc4ccccc4c3=O)CC2)OC1=O | -2.96% |
| COc1cc(CN(Cc2ccccn2)CC(C)C)cc2c1OCO2 | -16% |
| O=C1CC(C(=O)NCCN2CCOC2=O)c2cc(F)ccc2N1 (stereo not given) | -0.511% |
| CCCOC1CCCN(C(=O)Cn2cccc(C(F)(F)F)c2=O)C1 (stereo not given) | -0.912% |
| Cc1cc(NCc2nnc3n2CCC3)n2nc(C)c(C)c2n1 | 1.16% |
| Cc1ccc(CN(CCN(C)C)Cc2nc3ccccc3[nH]2)s1 | 3.34% |
| O=C(NCc1cc2n(n1)CCCN(Cc1ccc(Cl)s1)C2)C1CCC1 | 5.46% |
| COc1cccc(-c2cc(CN)ccc2F)c1F | -12.4% |
| Cc1cc(C)n(CCC(=O)N2CCCCC2c2nccs2)n1 (stereo not given) | 10.3% |
| CN(C)S(=O)(=O)N1CC[C@]2(O)CCN(c3cc(C#N)ccn3)C[C@@H]2C1 | 12.3% |
| Cc1ncc(S(C)(=O)=O)c(N2CCCN(Cc3ccccn3)CC2)n1 | 1.46% |
| CN(C)CCN1CC2(CCCN(c3ccc(Cl)cn3)C2)CCC1=O (stereo not given) | 2.69% |

| SMILES | cytotoxicity at 10 µM |
| --- | --- |
| C[C@@H]1CN(C(=O)c2c[nH]c(=O)c(Cl)c2)CC[C@@]1(O)C1CCOCC1 | 1.09% |
| Cc1c(CN2CC[C@@H](N3CCC(O)CC3)[C@H](O)C2)[nH]c2ccc(Cl)cc12 | -3.96% |
| O=C1CCC2(CCCN(c3ncc(Cl)cc3F)C2)CN1CC1CC1 (stereo not given) | 5.98% |
| CN1CCC2(CCC1=O)CCN(C(=O)Cc1ccc(O)c(F)c1)CC2 | -8.99% |
| Cc1ccc(CN2CCN(c3ncccc3C(N)=O)CC2CCO)cc1 (stereo not given) | -13.3% |
| CNS(=O)(=O)CCNc1cc(C)nc2cc(C)nn12 | 6.95% |
| Cc1nn(C)c2ncnc(N(C)CC3CCN(CC(C)C)C3)c12 (stereo not given) | -5.79% |
| Cc1nccn1-c1ccc(NC(=O)C2CCCN2Cc2c[nH]cn2)cc1 (stereo not given) | -15.2% |
| Cc1ocnc1C(=O)N1CC[C@@]2(O)CCN(C(=O)N3CCCC3)C[C@H]2C1 | -7.96% |
| Cc1nn2c(N3CCS(=O)(=O)CC3)cc(-c3ccccc3)nc2c1C | -6.43% |
| CCCc1cc(=O)[nH]c(-c2cccc(CN3CCN4CCCC4C3)c2)n1 (stereo not given) | -15.2% |
| COCC[C@]1(O)CCN(C2CCN(C(=O)C3CCC3)CC2)C[C@H]1C | 0.866% |
| COc1ccnc(CN2CCC=C(C(C)NC(C)=O)C2)c1OC (stereo not given) | -8.81% |
| Cc1cnccc1N1CCCN(C(=O)CCCc2cn[nH]c2)CC1 | -30.3% |
| CC(C)c1nccn1C1CCCN(C(=O)c2ccc3nncn3c2)C1 (stereo not given) | -5.53% |
| COC(=O)c1cccn1C1CCN(C(=O)c2c(C)noc2C)CC1 | -11.4% |
| COC(CNC(=O)NCc1c(C)cc(C)[nH]c1=O)c1ccccc1 (stereo not given) | -6.12% |
| CCOc1ccnc(N2CCN(C(=O)c3ccc(C#N)cc3)CC2)n1 | -10.6% |
| CSc1nccn1-c1ccc(C(=O)NCC2CC2)cc1 | -3.67% |
| CC(C)CCc1nc(CN2CCOC(Cn3cncn3)C2)cs1 (stereo not given) | -6.06% |
| CNS(=O)(=O)c1ccc(C(=O)N2CCCC2c2ccncc2)o1 (stereo not given) | -6.23% |
| CC1CN(CC(=O)NCc2cccs2)CCN1c1nccs1 (stereo not given) | -12.8% |

| SMILES | cytotoxicity at 10 µM |
| --- | --- |
| CCn1cnnc1CNC(=O)N(C)Cc1cccc(OC(F)F)c1 | -3.73% |
| COc1ccc(CNC(=O)NCCc2csc(C)n2)cn1 | -7.05% |
| CC(C)c1nnc2n1CCN(CC(=O)Nc1sccc1C#N)C2 | -2.6% |
| COc1ccccc1OCCN1CCC(N2CCNC2=O)CC1 | -3.19% |
| N#Cc1cn(C2CC2)c(=O)n(CC(O)c2ccccc2F)c1=O (stereo not given) | 3.97% |
| Cc1cnn(CC2CN(CC(=O)Nc3sccc3C#N)CCO2)c1 (stereo not given) | -0.935% |
| COCc1ccccc1C(=O)N1CCCC(n2nc(C)cc2C)C1 (stereo not given) | -10.5% |
| Cc1nn(C)c(Cl)c1C(=O)NCC(c1ccsc1)N(C)C (stereo not given) | -10% |
| Cc1ccc(CNC(=O)NCc2csc(C)n2)cn1 | -8.24% |
| CN(C)c1ccc(C(=O)N2CCN(C(=O)N3CCCCC3)CC2)nn1 | -9.14% |
| CCC(=O)N(C)CC(=O)Nc1ccc(Br)cn1 | 7.48% |
| Cc1ccc(CC(=O)NCCCNS(C)(=O)=O)cc1 | 3.1% |
| CN(Cc1nc2c(cnn2C)c(=O)[nH]1)Cc1ccc(F)cc1F | -1.29% |
| COc1cc(CNC(C)Cn2cccn2)cc(OC)c1OC (stereo not given) | -4.23% |
| COCC1COCCC12CCN(S(=O)(=O)c1cccnc1)CC2 (stereo not given) | 6.62% |
| COCCN1CCc2c(cnc(-c3ccccc3)c2C(=O)O)C1 | 2.24% |
| CO[C@@H]1CCN(S(=O)(=O)N(C)C)[C@@H]2CN(Cc3cccnc3)C[C@@H]21 | -1.91% |
| Cc1nc(CN2C(=O)CC3(CCN(C(N)=O)CC3)c3ccccc32)cs1 | -1.4% |
| O=C(NC[C@H]1OC[C@@H]2CCN(C3CCOCC3)C[C@@H]21)c1ccncc1 | 4.98% |
| COCCN1CC[C@@H]2CN(Cc3cccnc3OC)C[C@@H]2C1 | 13.6% |
| CCn1cc2c(n1)C(COC)CN(c1ccc(C)nn1)C2 (stereo not given) | 11.6% |
| O=C(NC1CCCCC1)N1CCC(n2cc3[nH]cccc-3c2=O)CC1 | -5.01% |
